Screens deposited in PubChem by several laboratories.
In the library only some 2.6% were active in any assay of this set; here they are far more common.
SENP7 block: SENP7 protease inhibition; Q9BQF6; hit rate 1.5% among 330,000; inhibition, % at 5 µM; recombinant SENP7, Z-RLRGG-aminoluciferin luminescence, 40 min;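 active = inhibition above about 50% at the single test dose, limit read from the data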;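 note: plate controls were DMSO with enzyme for no effect and no enzyme buffer wells for full effect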
SENP6 inh: SENP6 protease inhibition; AID 2599; hit rate 1.8% among 330,000; inhibition, % at 10 µM; Recombinant SENP6 catalytic domain, aminoluciferin luminescence; Q9GZR1;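 active = inhibition above about 50% at the single tested dose, limit read from the data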;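 note: plate controls were DMSO wells with enzyme for no effect and DMSO wells lacking enzyme for full effect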
Platelet DG rel: platelet dense granule release activity | human platelet-rich plasma, SFLLRN dense granule ATP release, luminescence | AID 1663 | hit rate 0.22% among 300,000 | inhibition, %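 (compounds screened at 7.5 µM in platelet-rich plasma)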;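 active = mean replicate score, as percent of positive control, at or above 50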
SENP8 block-1: blocks human SENP8 cleavage of Nedd8 substrate; recombinant SENP8, Nedd8 substrate fluorescence; inhibition, % at 20 µM; hit rate 0.64% among 360,000; in the data active = inhibition mostly above about 40%, no sharp cut-off; inactive = mostly below about 27%
Target sequence (Q96LD8 whole entry, looked up): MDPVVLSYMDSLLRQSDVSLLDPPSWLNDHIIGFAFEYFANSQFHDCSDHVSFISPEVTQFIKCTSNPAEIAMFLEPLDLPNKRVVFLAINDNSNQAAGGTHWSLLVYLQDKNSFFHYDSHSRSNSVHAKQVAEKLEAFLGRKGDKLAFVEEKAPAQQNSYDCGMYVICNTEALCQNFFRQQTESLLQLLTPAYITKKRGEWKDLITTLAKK
SENP8 block-2: SENP8 protease inhibition; purified SENP8, Z-RLRGG-aminoluciferin cleavage, luminescence; inhibition, % at 10 µM; hit rate 1.2% among 330,000; AID 2540; in the data active = inhibition above about 50%
SENP1 inh: SENP1 (human) catalytic domain inhibition; Q9P0U3; recombinant SENP1 catalytic domain, CyPet-SUMO1-YPet FRET cleavage; inhibition, % at 10 µM; hit rate 0.21% among 360,000;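 active = inhibition at least 30% at 10 µM, raw YFP signal under a set limit, fluorescence ratio 0.5 to 1.5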;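 note: 0% = enzyme with DMSO and 100% = no enzyme wells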
Target sequence (Q9P0U3 419-644 limits assumed): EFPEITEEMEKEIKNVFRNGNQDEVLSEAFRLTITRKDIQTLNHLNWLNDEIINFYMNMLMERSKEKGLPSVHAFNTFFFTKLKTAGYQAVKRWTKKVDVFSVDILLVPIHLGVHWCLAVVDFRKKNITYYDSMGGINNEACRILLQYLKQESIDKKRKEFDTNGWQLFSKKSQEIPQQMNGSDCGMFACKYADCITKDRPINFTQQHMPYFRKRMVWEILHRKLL
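Test system: hSENP1 catalytic domain, recombinant; Amount: 20 pM final SENP1 enzyme; Medium: Tris pH 8 buffer plus EDTA, NaCl, BME, BSA, NP40, catalase; Schedule: 50 min enzyme reaction, room temperature, light-protected; Technique: FRET fluorescence in CFP and YFP emission channels; Controls: no-enzyme wells low, DMSO-plus-enzyme wells high control.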
SENP8 confirm: human SENP8 inhibition, confirmed | hit rate 40% among 6,200 | AID 488912 | shares compounds with SENP7 block | inhibition, % at 12.5 µM | Recombinant SENP8, Z-RLRGG-aminoluciferin luminescence, 60 min;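 active = mean inhibition across replicates above about 50%, limit read from the data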
SENP6 confirm: human SENP6 inhibition, confirmed. inhibition, % at 12.5 µM. hit rate 58% among 6,200. shares compounds with SENP7 block. recombinant SENP6, Z-RLRGG-aminoluciferin luminescence. AID 488915
SENP7 conf: confirmation of human SENP7 protease inhibitors | hit rate 69% among 6,200 | shares compounds with SENP7 block | inhibition, % at 12.5 µM | recombinant SENP7, Z-RLRGG-aminoluciferin luminescence, 40 min
Casp3 SENP sel: caspase-3 inhibition (SENP selectivity assay). inhibition, % at 12.5 µM. shares compounds with SENP7 block. purified caspase-3, Z-DEVD-aminoluciferin luminescence, 60 min. hit rate 60% among 6,200;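 active = mean inhibition above about 50%, limit read from the data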;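 note: plate controls were enzyme with DMSO for no effect and wells without caspase-3 for full effect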
Target sequence (P42574 28-227 limits assumed): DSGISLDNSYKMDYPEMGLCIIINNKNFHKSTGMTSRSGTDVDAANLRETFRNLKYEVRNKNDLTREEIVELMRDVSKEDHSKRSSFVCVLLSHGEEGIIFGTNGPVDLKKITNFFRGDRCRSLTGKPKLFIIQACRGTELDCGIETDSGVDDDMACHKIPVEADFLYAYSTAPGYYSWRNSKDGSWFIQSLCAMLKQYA
SENP luc ctr: interferes with luciferase luminescence in SENP counter-screen; shares compounds with SENP7 block; hit rate 39% among 6,200; Pre-incubated SENP8/Z-RLRGG-aminoluciferin, luciferase luminescence interference; inhibition, % at 12.5 µM;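 active = mean inhibition above about 50% when retested at one dose, limit read from the data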;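 note: plate controls were DMSO wells with completed reaction for no effect and substrate without enzyme for full effect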
An asterisk follows results filed as active; i = inactive; x = no result given.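 Rule for the calls, unless noted: active = mean inhibition above about 50% in the one-dose retest (limit read from the data); inactive = the rest.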

SMILES	SENP7 block	SENP6 inh	Platelet DG rel	SENP8 block-1	SENP8 block-2	SENP1 inh	SENP8 confirm	SENP6 confirm	SENP7 conf	Casp3 SENP sel	SENP luc ctr
O=C1/C(=C\c2ccc(O)c(O)c2)SC(=S)N1Cc1ccccc1	-7.8	54.7*	-11.0	36.4*	46.6	-26.4	69.6*	68.9*	71.8*	18.4	49.4
C/C(=N\NC(=O)c1ccc2ccccc2c1)c1cccs1	83.3*	84.1*	x	-4.1	69.9*	1.6	54.2*	52.8*	92.8*	84.1*	10.3
Cc1ccccc1S(=O)Cc1ccc(C(=O)NCCN2CCOCC2)o1 (stereo unspecified)	-10.9	0.6	2.5	0.2	0.8	1.3	x	x	x	x	x
CCc1ccccc1NC(=O)CN(C)C(=O)COC(=O)c1ccccc1Cl	-1.0	0.4	x	12.5	3.1	0.4	x	x	x	x	x
O=C(C1CC(=O)N(C2CCCC2)C1)N1CCN(c2cccc(Cl)c2)CC1 (stereo unspecified)	-7.3	-6.6	9.6	6.9	3.6	0.8	x	x	x	x	x
CCOc1ccccc1NC(=O)COC(=O)CN1C(=O)NC(C)(C)C1=O	-6.6	-19.4	x	-2.0	-19.2	-0.6	x	x	x	x	x
O=C(Nc1scc(-c2ccc(Br)cc2)c1C(=O)O)c1ccccc1F	12.5	88.0*	2.6	-36.2	86.6*	1.6	86.6*	86.0*	67.6*	76.8*	33.4
O=C1CCCN1CCCN1CC(C(=O)N(CCO)Cc2ccccc2)CCC1=O (stereo unspecified)	2.4	-15.7	-10.1	3.4	-11.3	-2.0	x	x	x	x	x
CN(C(=O)COC(=O)/C=C/c1cccs1)C1CCCCC1	10.0	-9.0	x	11.8	3.6	1.5	x	x	x	x	x
N#Cc1cc2ccc(N3CCOCC3)cc2cc1C#N	-6.9	90.9*	1.1	-280.1	88.5*	-28.9	15.1	22.0	3.4	4.1	-2.1
O/C(=C\c1ccc2ccccc2n1)c1ccc(O)cc1O	92.3*	91.3*	25.6	28.3	92.8*	-32.6	95.4*	95.8*	101.7*	92.1*	47.0
COc1ccc2nc(NC(=O)c3c(C)noc3C)sc2c1	82.6*	78.5*	x	i	73.4*	0.1	82.9*	80.7*	96.8*	88.4*	65.4*
CO/N=C/C(C(C)=O)C(=O)Nc1ccc(Cl)cc1Cl (stereo unspecified)	-3.6	56.4*	-0.9	8.6	10.3	-3.3	11.6	15.4	46.5	26.3	15.7
CCOC(=O)C1=C(COC(=O)c2ccc([N+](=O)[O-])s2)NC(=O)NC1C (stereo unspecified)	43.6	74.7*	x	31.9	75.6*	-7.9	81.6*	87.3*	52.3*	17.7	-2.8
CCc1ccccc1N(CC(=O)NC(C)c1ccccc1)S(C)(=O)=O (stereo unspecified)	6.8	5.0	1.6	-1.0	0.0	-0.2	x	x	x	x	x
C/C(=N\Nc1nccnc1Cl)c1ccc(O)c(C)c1	93.5*	53.8*	18.7	-28.6	31.3	0.3	43.4	47.5	75.0*	76.5*	55.5*
COc1cc([N+](=O)[O-])cc(/C=N/NC(=O)c2cncc(Br)c2)c1O	67.4*	88.8*	-1.6	19.4	64.0*	-35.2	81.0*	76.1*	96.0*	84.2*	52.2*
COC(=O)C(C(=O)OC)c1ccccc1NS(=O)(=O)c1ccc(C)cc1	x	x	x	8.2	x	4.3	x	x	x	x	x
O=c1c(-c2ccc(Cl)cc2)c[nH]n1-c1ccccc1	5.6	54.4*	8.2	-5.9	42.3	0.9	22.3	38.2	48.3	65.8*	7.0
COc1nc(NC(C)(C)C)nc(Oc2ccc(=O)n(-c3ccccc3)n2)n1	8.9	-14.0	-4.0	1.9	4.2	6.4	x	x	x	x	x
COc1cc(NCc2ccccc2)c2ncn(C(C)C)c2c1	5.5	2.0	x	21.9	4.8	0.2	x	x	x	x	x
Cc1cccc(NC(=O)Nc2ccc3c(c2)CCC3)c1	62.4*	34.3	3.8	3.5	-10.7	-1.1	3.0	-4.9	-1.2	17.7	-11.5
NS(=O)(=O)c1ccc(NC(=O)c2ccc3c(c2)CCCC3)cc1	-3.0	-2.5	-9.4	6.4	-4.8	-1.7	x	x	x	x	x
c1ccc(NC2=Nc3ccccc3CS2)cc1	77.6*	81.9*	15.9	30.9	51.5*	0.1	28.3	63.4*	89.5*	68.6*	20.5
O=C(c1ccccc1)c1nnc(-c2ccncc2)o1	56.6*	57.9*	-28.3	27.9	43.7	3.0	67.7*	63.7*	86.5*	88.2*	56.8*
SMILES	SENP7 block	SENP6 inh	Platelet DG rel	SENP8 block-1	SENP8 block-2	SENP1 inh	SENP8 confirm	SENP6 confirm	SENP7 conf	Casp3 SENP sel	SENP luc ctr
O=C(Nc1ccc(C(=O)O)cc1)Nc1ccc(F)cc1F	77.0*	82.6*	33.1	5.0	69.3*	1.5	76.9*	73.4*	93.2*	91.1*	75.7*
Cc1ccc(NC(=O)CSCC(=O)Nc2ccccc2N2CCCC2)cc1	-7.4	-9.3	-2.9	5.6	-10.5	0.2	x	x	x	x	x
Cc1cc(=O)n2nc(N3CCCC(C(=O)NCc4ccc(F)cc4)C3)sc2n1 (stereo unspecified)	-4.1	4.9	1.8	16.2	12.9	-0.5	x	x	x	x	x
O=C(COc1ccc(Cl)cc1Cl)Nc1cccc(-c2ccc(N3CCOCC3)nn2)c1	75.7*	1.8	0.7	-23.9	-6.4	0.1	8.1	9.1	-2.9	4.7	-1.1
Cc1ccc(C=C2C(=O)c3ccccc3C2=O)o1	95.4*	97.0*	30.2	22.1	79.1*	-1.7	96.2*	97.3*	101.0*	96.5*	74.7*
COc1cc(C(=O)NCCC(=O)NC(C)CCc2ccccc2)cc(OC)c1OC (stereo unspecified)	-0.8	15.6	12.0	9.1	18.9	0.6	x	x	x	x	x
CCOC(=O)c1oc2cccc(OC(C)=O)c2c1C	14.4	43.2	-5.0	19.5	29.0	2.9	x	x	x	x	x
Cc1cccc(N(C(=O)c2snc(C(N)=O)c2N)C(C(=O)NCc2ccccc2)c2ccncc2)c1 (stereo unspecified)	0.3	-9.8	11.8	-314.6	-3.7	-28.4	x	x	x	x	x
Cc1ccc(-c2csc(NC(=O)c3ccccc3F)c2C(=O)O)cc1	38.9	82.4*	-2.7	-20.4	80.0*	-1.1	7.5	85.3*	93.2*	83.6*	59.3*
O=c1c2ccccc2cnn1CCOc1cccc(Br)c1	58.5*	73.9*	-6.1	8.4	59.8*	4.0	55.0*	67.9*	86.3*	58.0*	6.4
Cc1ccc(Cc2c(-c3cccc(Cl)c3)nc3c4ccccc4ccn23)cc1	x	x	x	-261.2	x	-3.6	x	x	x	x	x
O=C(Cc1cccs1)NCc1ccccc1Br	-6.1	12.0	-5.8	11.5	-13.6	2.9	x	x	x	x	x
CCn1nc(C)c(CN2CCc3c([nH]c4ccccc34)C2c2ccc(F)c(OC)c2)c1C (stereo unspecified)	-9.3	-1.6	-0.5	-125.5	-8.9	-31.8	x	x	x	x	x
CCNc1nc(Oc2ccc(=O)n(C)n2)nc(N2CCOCC2)n1	-10.1	-26.2	0.0	21.2	1.7	1.0	x	x	x	x	x
